In ChEMBL document CHEMBL1124406 (J Med Chem, 1989):

Columns and labels:
Dihydrofolate reductase = target: T1, Dihydrofolate reductase (Homo sapiens, UniProt P00374); assay: Compound was tested for its inhibitory activity against dihydrofolate reductase (DHFR), isolated from MTX-resistant WI-L2 cells; assay type: cell-based
T1 sequence (P00374 whole entry): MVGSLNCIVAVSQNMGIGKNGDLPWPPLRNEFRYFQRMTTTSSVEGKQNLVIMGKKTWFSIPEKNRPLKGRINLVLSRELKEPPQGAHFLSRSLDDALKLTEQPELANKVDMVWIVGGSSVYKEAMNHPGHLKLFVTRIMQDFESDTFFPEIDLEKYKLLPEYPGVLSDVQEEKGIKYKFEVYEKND

Mus musculus [1] = species: Mus musculus; assay: Ratio of Vmax and Km relative to AMT
Summary of the method: (§1)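 FPGS was partially purified from mouse liver, and the compounds were run as substrates. Km, Vmax and Vmax/Km came from the kinetic data. Vmax and Vmax/Km are expressed relative to aminopterin run in the same experiment. Each compound was tested in 2–3 experiments on different days.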

Mus musculus [2] = species: Mus musculus; assay: Vmax of compound was derived from purified Folyl-polyglutamate synthase from mouse liver; summary of the method: as §1
L1210 [3] = assay: Compound was measured for growth inhibition of L1210 cells in standard medium; assay type: functional, cell-based; settings: Mus musculus
L1210 [4] = assay: Compound was measured for growth inhibition of L1210 cells in the presence of hypoxanthine; assay type: functional, cell-based; settings: Mus musculus
Summary of the method: (§2)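 Reversal test of an antifolate effect on L1210 cell growth in culture. The drug is given alongside one of three supplements: thymidine alone at 10 μM, hypoxanthine alone at 100 μM, or thymidine 10 μM plus hypoxanthine 100 μM together.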

L1210 [5] = assay: Compound was measured for growth inhibition of L1210 cells in the presence of thymidine; assay type: functional, cell-based; settings: Mus musculus; summary of the method: as §2
L1210 [6] = assay: Compound was measured for growth inhibition of L1210 cells in the presence of thymidine plus hypoxanthine; assay type: functional, cell-based; settings: Mus musculus; summary of the method: as §2
L1210 [7] = assay: Inhibition of cell growth against L1210 murine leukemia cells; assay type: functional, cell-based; settings: Mus musculus
[8] = Inhibition of cell growth against WI-L2 cells; assay type: functional, cell-based; settings: Homo sapiens, WIL2
Mus musculus [9] = species: Mus musculus; assay: Kinetic constant of compound was derived from purified Folyl-polyglutamate synthase from mouse liver; summary of the method: as §1

| SMILES | IC50 (Dihydrofolate reductase) | Ratio (Mus musculus [1]) | Vmax (Mus musculus [2]) | IC50 (L1210 [3]) | IC50 (L1210 [4]) | IC50 (L1210 [5]) | IC50 (L1210 [6]) | IC50 (L1210 [7]) | IC50 [8] | Km (Mus musculus [9]) |
| --- | --- | --- | --- | --- | --- | --- | --- | --- | --- | --- |
| Cc1nc(N)c2nc(CNc3ccc(C(=O)NC(CCC(=O)O)C(=O)O)cc3)cnc2n1 (centres undefined) | > 50000 nM | 0.6 | 0.77 | 42 nM | 160 nM | 130 nM | > 100000 nM | 42 nM | 28 nM | 31.7 µM |
| Nc1nc(N)c2nc(CNc3ccc(C(=O)N[C@@H](CCC(=O)O)C(=O)O)cc3)cnc2n1 |  | 1 | 1 |  |  |  |  |  |  | 22.8 µM |
| CN(Cc1cnc2nc(N)nc(N)c2n1)c1ccc(C(=O)N[C@@H](CCC(=O)O)C(=O)O)cc1 [METHOTREXATE] |  |  |  |  |  |  |  | 9 nM | 13 nM |  |
| Nc1ncnc2ncc(CNc3ccc(C(=O)NC(CCC(=O)O)C(=O)O)cc3)nc12 (centres undefined) |  | 0.74 | 0.87 | 82 nM | 260 nM | 160 nM | > 100000 nM | 82 nM | 81 nM | 26.4 µM |
